Compound activity as filed in PubChem.
A selection: hits, their analogues and other compounds. The true share with any hit is near 2%.
CXCR6 block: inhibitors of human CXCR6 receptor; 0.36% of 360,000 active; CHO-K1 PathHunter CXCR6 beta-arrestin, luminescence; inhibition, % at 20 µM; O00574; AID 602244; in the data active = inhibition above about 34%, passing the limit was not always enough;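 also: antagonist mode with CXCL16 agonist at 10 nM final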
Target sequence (O00574 whole entry, looked up): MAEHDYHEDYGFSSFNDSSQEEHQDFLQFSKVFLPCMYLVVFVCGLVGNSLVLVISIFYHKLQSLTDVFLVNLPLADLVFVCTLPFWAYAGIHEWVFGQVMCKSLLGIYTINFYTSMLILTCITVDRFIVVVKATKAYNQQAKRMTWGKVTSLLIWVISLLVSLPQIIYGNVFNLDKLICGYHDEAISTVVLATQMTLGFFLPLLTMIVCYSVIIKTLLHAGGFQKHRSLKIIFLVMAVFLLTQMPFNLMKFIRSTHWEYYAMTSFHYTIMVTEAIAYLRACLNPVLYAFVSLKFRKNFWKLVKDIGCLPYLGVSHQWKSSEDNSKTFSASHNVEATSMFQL
EBI2 block: blocks human EBI2 receptor beta-arrestin signaling; EBI2 beta-arrestin recruitment, luminescence, 7a,25-OHC stimulated; AID 651636; inhibition, % at 5 µM; 0.81% of 360,000 active; P32249; in the data active = inhibition above about 38%;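 also: enzyme fragment complementation signal reports receptor beta-arrestin coupling in cells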
APJ ag: agonists of human APJ apelin receptor; CHO-K1 APJ PathHunter beta-arrestin, luminescence; 0% DMSO wells, 100% apelin; activation, % at 20 µM; AID 2520; 0.11% of 330,000 active; P35414;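 active = activation more than six SD over the plate average, tested at 20 µM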
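Test system: CHO-K1 APJ beta-arrestin complementation cell line | Compound: Single test compound dose, 20 µM final, 1% DMSO | Incubation: Compound 90 min 25 °C, reagent 1 h | Measured by: beta-gal luminescence | Read-out basis: APJ–arrestin association signal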
FXN GAA850 act: increases GAA850 frataxin promoter reporter activity. AID 540364. 0.56% of 360,000 active. HEK293 lucGAA850 FXN promoter luciferase reporter, 24 h; percent of 10 µM SAHA response. activation, % at 6 µM;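 active = activation above the average of all compounds screened plus 3 SD, cutoff fixed separately per campaign, cut at about 7.5% in these data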
APJ antag: antagonists of human APJ apelin receptor | 0.32% of 330,000 active | AID 2521 | inhibition, % at 20 µM | CHO-K1 APJ beta-arrestin complementation, luminescence;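 active = inhibition above about 40% at 20 µM, limit read from the data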;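 also: cells challenged with 10 nM apelin-13 agonist together with compound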
CCR6 antag: CCR6 (human) receptor antagonism; CHO-K1 CCR6 PathHunter beta-arrestin, luminescence, CCL20-stimulated; inhibition, % at 20 µM; AID 493098; P51684; 0.49% of 340,000 active;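 active = compounds whose inhibition of the agonist-driven luminescence signal at 20 µM reaches about 50%, limit read from the data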;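 also: cells stimulated with CCL20 at 14 nM final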
APJ antag conf: confirmation of human APJ apelin receptor antagonists | shares compounds with APJ antag | APJ beta-arrestin recruitment, luminescence, antagonist mode | inhibition, % at 20 µM | 66% of 950 active | AID 2766; in the data active = inhibition above about 50%
Numbers stand for hits; i = inactive; nt = no result given.

SMILES | CXCR6 block | EBI2 block | APJ ag | FXN GAA850 act | APJ antag | CCR6 antag | APJ antag conf
CN1CCN(CCNC(=O)c2ccc(CS(=O)c3ccc(Br)cc3)o2)CC1 (centres undefined) | i | i | nt | i | nt | nt | nt
COc1cc(OC)cc(OC(=O)C2CCN(C(=O)c3ccc(Cl)cc3)CC2)c1 | i | i | i | i | i | i | nt
CCCNC(=O)c1cc(C2CCCCN2C(=O)OCC(C)C)on1 (centres undefined) | i | i | nt | i | nt | nt | nt
COc1ccc(NC(=O)CN(C)C(=O)c2c(-c3c(F)cccc3Cl)noc2C)cc1 | i | i | i | i | i | i | nt
O=C(c1ccc2c(c1)CCC2)N1CCN(Cc2ccccc2)CC1 | i | i | nt | i | nt | nt | nt
Brc1ccc(N=Nc2ccc3ccccc3n2)cc1 | i | i | i | i | 49 | i | 54
CCCCCCC1CC(=CN(C)C)C(=O)O1 (centres undefined) | i | i | nt | i | nt | nt | nt
C=CCn1c(-c2cccc3ccccc23)n[nH]c1=S | i | i | i | i | 43 | i | i
O=C(NC(=S)Nc1ccccc1Br)c1ccc2c(c1)OCO2 | i | i | i | i | i | i | nt
Cc1ccc(C(=O)COC(=O)C2CC3CCCC(C2)C3=O)cc1[N+](=O)[O-] (centres undefined) | i | i | i | i | 43 | i | i
Cc1ccc(N=Nc2c(N)[nH]n3c(=O)cc(C)nc23)cc1 | i | i | nt | i | nt | i | nt
CCOC(=O)[C@]12CCCC=C1N(Cc1ccccc1)C(=O)[C@H](CC(=O)NCC1CCCCC1)C2 | nt | i | nt | nt | nt | nt | nt
O=C(C=Cc1ccccc1)N1CCCCC1 | i | i | nt | i | nt | i | nt
CCOC(=O)Nc1sc2c(c1C(N)=O)CCC(C)C2 (centres undefined) | i | i | i | i | i | i | nt
Cc1ccc2c(c1)C(=O)C(=O)N2c1ccc(C(F)(F)F)cc1 | i | i | i | i | i | i | nt
CCOC(=O)C1=C(C)NC(=O)NC1c1c(C)nn(-c2ccccc2)c1Cl (centres undefined) | i | i | i | i | 44 | i | i
Cc1ccc(C)c(S(=O)(=O)N2CCN(C(=O)Cc3ccccc3)CC2)c1 | i | i | i | i | i | i | nt
O=C(C1=C(O)C(=O)N(CCN2CCOCC2)C1c1cccs1)c1cc2ccccc2o1 (centres undefined) | i | i | i | i | 56 | i | i
CCC1(c2ccc(F)cc2)NC(=O)N(CC(=O)N2c3ccccc3CC2C)C1=O (centres undefined) | i | i | i | i | i | i | nt
NNc1nc(-c2ccccc2)cc(-c2ccc(Br)cc2)n1 | i | i | i | i | 73 | i | 105
Cc1ccc(N=Nc2c(C)[nH]n(C(N)=S)c2=O)cc1 | i | i | i | i | i | i | nt
COc1ccc(NC(=O)CS(=O)(=O)c2ccc(C)cc2)c(OC)c1 | i | i | i | i | 110 | i | i
O=C(NC(O)C(=O)c1ccccc1)c1cccs1 (centres undefined) | i | i | i | i | 48 | i | i
COc1c(O)ccc(/C=N\NC(=O)c2ccc3c(c2)OCO3)c1[N+](=O)[O-] | i | i | i | i | i | i | nt
Cc1[nH]n(-c2ccccc2)c(=O)c1C(C[N+](=O)[O-])c1ccc(F)cc1 (centres undefined) | i | i | i | i | 45 | i | i
SMILES | CXCR6 block | EBI2 block | APJ ag | FXN GAA850 act | APJ antag | CCR6 antag | APJ antag conf
CN(C(=O)CSC1=Nc2ccccc2C2=NC(c3ccccc3)C(=O)N12)C1CCCCC1 (centres undefined) | 47 | i | i | i | 47 | 52 | 61
O=C(CC1CC1)Nc1ccc2c(c1)[C@H]1C[C@H](CC(=O)N3CCc4ccccc4C3)O[C@@H](CO)[C@H]1O2 | i | i | nt | i | nt | nt | nt
ON1C(c2ccc(Cl)cc2Cl)N(O)[C@H]2CCCC[C@H]21 (some centres undefined) | i | i | i | i | 55 | 80 | 85
Cc1ccc2c(c1)C(=O)C(=O)N2c1ccc(Cl)cc1 | i | i | i | i | 45 | i | 86
CCCOc1ccc(C2C(=O)N(C3CCCCC3)CC(=O)N2CCCOCC)cc1OC (centres undefined) | i | i | i | i | i | i | nt
O=C(CN1C(=O)C2C3C=CC(C3)C2C1=O)OCC(=O)c1ccc(Cl)c([N+](=O)[O-])c1 (centres undefined) | 48 | i | i | i | 81 | 71 | 143
